Calls of active or inactive are those of the source. No cut-off for these calls is given here.
Assays:
Human alphaherpesvirus 1 [1] = test: Antiviral activity against Human herpesvirus 1 isolate P32 infected in African green monkey vero cells assessed as log reduction in viral titer at 100 uM after 30 mins; type: functional
Summary of the method: (§1)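 In the time course, HSV-1 clinical isolates (clarified Vero supernatants) were exposed to 100 μM EGCG for varying times up to 60 min. Residual infectivity was then titrated on Vero cells by 5-day CPE endpoint with Reed-Muench calculation. Mean ± SD of three separate experiments.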

Human alphaherpesvirus 2 [2] = test: Antiviral activity against Human herpesvirus 2 isolate P47 infected in African green monkey CV1 cells assessed as log reduction viral titer at 50 uM; type: functional, CV-1
Summary of the method: (§2)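 HSV-2 (clinical swab isolates or strain 333) was grown in CV-1 cells and used as clarified supernatant. Virus was exposed to graded EGCG for 1 h in RPMI 1640 with 1% FCS, pH 7.4. Tenfold dilutions were titrated on CV-1 cells, three wells each, 5 days at 37°C, scoring CPE. TCID50 was calculated by Reed-Muench. IC99 was read graphically as 99% titer drop from the zero-concentration titer. Mean of three experiments.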

Human alphaherpesvirus 2 [3] = test: Antiviral activity against Human herpesvirus 2 isolate P12 infected in African green monkey CV1 cells assessed as log reduction in viral titer at 100 uM within 10 mins; type: functional, CV-1
Summary of the method: (§3)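 HSV-2 clinical isolates from clarified CV-1 supernatants were held with 100 μM EGCG for timed intervals, from 10 min onward. Surviving virus was titrated on CV-1 cells by 10-fold dilution and 5-day CPE scoring, with TCID50 by Reed-Muench. Values are mean ± SD, three experiments.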

Human alphaherpesvirus 2 [4] = test: Antiviral activity against Human herpesvirus 2 isolate P27 infected in African green monkey CV1 cells assessed as log reduction in viral titer at 100 uM within 10 mins; type: functional, CV-1
Summary of the method: (§4)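 Time course: clarified CV-1 supernatant of HSV-2 (clinical isolates or strain 333) was exposed to 100 μM EGCG for increasing times. It was then titrated by tenfold dilution on CV-1 cells, three wells per dilution, for 5 days at 37°C with CPE read-out. Reed-Muench TCID50 was compared with the untreated titer. Mean of three separate experiments.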

Human alphaherpesvirus 1 [5] = test: Antiviral activity against Human herpesvirus 1 isolate P15 infected in African green monkey vero cells assessed as log reduction in viral titer at 100 uM after 30 mins; type: functional; summary of the method: as §1
Human alphaherpesvirus 1 [6] = test: Antiviral activity against Human herpesvirus 1 F1 assessed as damage of viral particle at 100 uM after 2 hrs by electron microscopy; type: functional, organism-based
Human alphaherpesvirus 1 [7] = test: Antiviral activity against Human herpesvirus 1 isolate P15 infected in African green monkey vero cells assessed as log reduction in viral titer at 100 uM after 40 to 60 mins; type: functional; summary of the method: as §1
Human alphaherpesvirus 1 [8] = test: Antiviral activity against Human herpesvirus 1 isolate P25 infected in African green monkey vero cells assessed as log reduction in viral titer at 100 uM after 30 mins; type: functional; summary of the method: as §1
Human alphaherpesvirus 1 [9] = test: Antiviral activity against Human herpesvirus 1 isolate P15 infected in African green monkey vero cells assessed as log reduction in viral titer at 50 uM; type: functional
Summary of the method: (§5)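 Laboratory HSV-1 F1 or patient-swab HSV-1 isolates were prepared as clarified Vero supernatants. They were incubated 1 h with a range of EGCG concentrations in RPMI 1640/1% FCS at pH 7.4. Titres were determined on Vero cells by 5-day CPE endpoint (Reed-Muench). IC99 was read graphically as 99% titre drop from untreated; mean ± SD, three experiments.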

Human alphaherpesvirus 1 [10] = test: Antiviral activity against Human herpesvirus 1 isolate P38 infected in African green monkey vero cells assessed as reduction in viral titer at 100 uM; type: functional, organism-based; summary of the method: as §5
Human alphaherpesvirus 2 [11] = test: Antiviral activity against Human herpesvirus 2 strain 333 strain 333 infected in African green monkey CV-1 cells; type: functional, cell-based; conditions: Human alphaherpesvirus 2, strain 333, CV-1; summary of the method: as §2
Human alphaherpesvirus 1 [12] = test: Antiviral activity against Human herpesvirus 1 isolate P56 infected in African green monkey vero cells assessed as log reduction in viral titer at 50 uM; type: functional; summary of the method: as §5
Human alphaherpesvirus 2 [13] = test: Antiviral activity against Human herpesvirus 2 isolate P11 infected in African green monkey CV1 cells assessed as log reduction viral titer at 50 uM; type: functional, CV-1
Summary of the method: (§6)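 HSV-2 patient-swab isolates were grown as clarified CV-1 supernatants and incubated 1 h with a range of EGCG concentrations (RPMI 1640/1% FCS, pH 7.4). They were titrated on CV-1 cells from 10-fold dilutions by 5-day CPE at 37°C, with Reed-Muench TCID50. IC99 was derived graphically as 99% reduction from zero-drug titre; mean ± SD, three experiments.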

Human alphaherpesvirus 2 [14] = test: Antiviral activity against Human herpesvirus 2 isolate P27 infected in African green monkey CV1 cells assessed as log reduction viral titer at 50 uM; type: functional, CV-1; summary of the method: as §2
Human alphaherpesvirus 2 [15] = test: Antiviral activity against Human herpesvirus 2 isolate P22 infected in African green monkey CV1 cells assessed as log reduction viral titer at 50 uM; type: functional, CV-1; summary of the method: as §2
Human alphaherpesvirus 2 [16] = test: Antiviral activity against Human herpesvirus 2 isolate P27 infected in African green monkey CV1 cells assessed as log reduction in viral titer at 100 uM within 20 mins; type: functional, CV-1; summary of the method: as §4
Human alphaherpesvirus 2 [17] = test: Antiviral activity against Human herpesvirus 2 isolate P12 infected in African green monkey CV1 cells assessed as log reduction in viral titer at 12.5 uM; type: functional, CV-1; summary of the method: as §6
Human alphaherpesvirus 2 [18] = test: Antiviral activity against Human herpesvirus 2 strain 333 infected in African green monkey CV1 cells assessed as log reduction in viral titer at 100 uM; type: functional, CV-1
Summary of the method: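 Lab strain HSV-2 333 was grown and titrated either in CV-1 cells or in Vero cells. Virus was incubated with 100 μM EGCG for 60 min, then titrated as tenfold dilutions for 5 days at 37°C with CPE scoring. Reed-Muench TCID50 of treated versus control virus gave the titer decrease. Mean of three experiments.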

Human alphaherpesvirus 2 [19] = test: Antiviral activity against Human herpesvirus 2 isolate P2 infected in African green monkey CV1 cells assessed as log reduction in viral titer at 12.5 uM; type: functional, CV-1; summary of the method: as §2
Human alphaherpesvirus 1 [20] = test: Antiviral activity against Human herpesvirus 1 isolate P56 infected in African green monkey vero cells assessed as reduction in viral titer; type: functional, organism-based; conditions: Human alphaherpesvirus 1, isolate P56, Vero; summary of the method: as §5
Human alphaherpesvirus 1 [21] = test: Antiviral activity against Human herpesvirus 1 F1 infected in African green monkey CV1 cells assessed as log reduction in viral titer at 100 uM; type: functional, CV-1
Human alphaherpesvirus 1 [22] = test: Antiviral activity against Human herpesvirus 1 isolate P42 infected in African green monkey vero cells assessed as log reduction in viral titer at 50 uM; type: functional; summary of the method: as §5
Human alphaherpesvirus 1 [23] = test: Binding affinity to Envelope glycoprotein B in Human herpesvirus 1 F1 assessed as macromolecular complex formation by SDS-PAGE
Summary of the method: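 Purified HSV-1 gB or gD (500 to 700 μg/ml) was incubated with EGCG (250 μg/ml; 545 μM) in 0.1 M potassium phosphate, pH 7.0, at 35°C for 24 h. Products were denatured at 50°C for 15 min in sample buffer and run on 6.5% SDS-PAGE. Bands were stained with Coomassie blue to detect higher-molecular-weight complexes.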

Human alphaherpesvirus 2 [24] = test: Antiviral activity against Human herpesvirus 2 isolate P12 infected in African green monkey CV1 cells assessed as log reduction in viral titer at 100 uM within 20 mins; type: functional, CV-1; summary of the method: as §3

Question: For `O=C(O[C@@H]1Cc2c(O)cc(O)cc2O[C@@H]1c1cc(O)c(O)c(O)c1)c1cc(O)c(O)c(O)c1` [EPIGALOCATECHIN GALLATE], which FC (Human alphaherpesvirus 1 [1]) is on record?
Answer: 2

Question: What about the FC (Human alphaherpesvirus 2 [2]) of the same compound?
Answer: >4

Question: What about the FC (Human alphaherpesvirus 2 [3]) of the same compound?
Answer: 2

Question: And the FC (Human alphaherpesvirus 2 [4])?
Answer: 2

Question: And the FC (Human alphaherpesvirus 1 [5])?
Answer: 2

Question: What about the Activity (Human alphaherpesvirus 1 [6]) of the same compound?
Answer: Active

Question: And the FC (Human alphaherpesvirus 1 [7])?
Answer: 3

Question: What about the FC (Human alphaherpesvirus 1 [8]) of the same compound?
Answer: 2

Question: And the FC (Human alphaherpesvirus 1 [9])?
Answer: 2

Question: And the Activity (Human alphaherpesvirus 1 [10])?
Answer: Active

Question: And the IC99 (Human alphaherpesvirus 2 [11])?
Answer: 25 µM

Question: What about the FC (Human alphaherpesvirus 1 [12]) of the same compound?
Answer: 2

Question: And the FC (Human alphaherpesvirus 2 [13])?
Answer: >4

Question: And the FC (Human alphaherpesvirus 2 [14])?
Answer: >4

Question: What about the FC (Human alphaherpesvirus 2 [15]) of the same compound?
Answer: >4

Question: What about the FC (Human alphaherpesvirus 2 [16]) of the same compound?
Answer: 3

Question: And the FC (Human alphaherpesvirus 2 [17])?
Answer: >=2

Question: What about the FC (Human alphaherpesvirus 2 [18]) of the same compound?
Answer: 4

Question: And the FC (Human alphaherpesvirus 2 [19])?
Answer: >=2

Question: And the IC99 (Human alphaherpesvirus 1 [20])?
Answer: 18.3 µM

Question: And the FC (Human alphaherpesvirus 1 [21])?
Answer: 3.5

Question: And the FC (Human alphaherpesvirus 1 [22])?
Answer: 2

Question: What about the Activity (Human alphaherpesvirus 1 [23]) of the same compound?
Answer: Active

Question: What about the FC (Human alphaherpesvirus 2 [24]) of the same compound?
Answer: 3

Reference: ChEMBL document CHEMBL1629542, “Epigallocatechin gallate inactivates clinical isolates of herpes simplex virus” (Antimicrob Agents Chemother, 2008)
